Compounds with a hit are over-represented: about 1.8% of the library has one in this group of screens.
TRAIL sens C8 = caspase-8 TRAIL sensitization; NB7+C8 cells + TRAIL, ATPlite viability luminescence; inhibition (viability loss, TRAIL sensitization), % at 10 µM; actives 1% (n = 360,000); AID 624354;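 active = compounds causing at least 50% loss of cell viability in the single-dose screen, relative to plate controls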
STAT3 act = STAT3 signaling activation; activation (% of control), % at 5.6 µM; U3A cells, IL-6 STAT3-luciferase reporter, luminescence; 100% = signal with IL-6 EC80 alone; AID 871; actives 0.91% (n = 190,000);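 active = activation above the screen-wide mean of compound activation plus 3 SD, cut at about 130% in these data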
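system = STAT3-luciferase reporter U3A cells | reagent = IL-6 stimulus at 33 ng/mL final | timing = 1 h compound pre-exposure, 6 h IL-6 stimulation, 37 °C | measured by = luminescence | evaluation = % activation versus median of IL-6-stimulated wells | control set = IL-6-only wells as 100% reference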
PPC-1+TRAIL kill = PPC-1 cancer cell killing with TRAIL present. PPC-1 cells + TRAIL, ATPLite viability luminescence. cell killing (% activity), % at 4 µM or 5 µM. actives 0.41% (n = 220,000). AID 1443;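 active = cell killing above 50% in the first pass at 4 µM, then a duplicate retest at 5 µM averaging 50% or more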
STAT3 blocker = inhibitors of IL-6 induced STAT3 signaling; actives 0.89% (n = 190,000); AID 862; inhibition, % at 5.5 µM; U3A cells, IL-6 STAT3-luciferase reporter, luminescence; host cell line lacks STAT1;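 active = inhibition above the mean inhibition across all screened compounds plus 3 SD, cut at about 44% in these data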
STAT1 blocker = STAT1 signaling inhibition; inhibition, % at 5.5 µM; AID 920; NIH 3T3 STAT1-luciferase reporter, IFN-gamma, luminescence; actives 0.35% (n = 200,000);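 active = inhibition above a set limit, the mean inhibition across all tested compounds plus 3 SD, cut at about 34% in these data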
Numbers stand for hits; . = inactive; / = no result shown.

SMILES	TRAIL sens C8	STAT3 act	PPC-1+TRAIL kill	STAT3 blocker	STAT1 blocker
CCOC(=O)C1=c2/c(=C/c3ccncc3)c(N)c(C(=O)OC)n2C(=O)C(c2ccncc2)S1 (stereo not given)	.	.	.	.	.
Cn1c(-c2ccccc2F)cc2onc(-c3ccccc3)c2c1=O	63	/	/	/	/
CCOC(=O)c1c(C)[nH]c(C)c1S(=O)(=O)N(C)CC(=O)N(C)Cc1ccccc1	.	/	/	/	/
O=C(c1ccc(Cl)c([N+](=O)[O-])c1)N1CCCc2ccccc21	.	/	/	/	/
O=C(Nc1nc2cc3c(cc2s1)OCCO3)c1cccs1	63	/	.	/	/
O=c1oc(Nc2cccc(F)c2)nc2ccccc12	.	.	.	.	.
CC(C)C(OC(=O)CN1C(=O)c2ccccc2C1=O)C(=O)NC1CCCC1 (stereo not given)	.	/	/	/	/
Cc1ccc(-c2csc(NC(=O)c3ccc(-c4ccccc4)cc3)n2)o1	66	.	.	.	.
Cn1c(C(=O)NCCC2=CCCCC2)cc2c(=O)n3ccccc3nc21	60	.	.	.	.
CN(C)S(=O)(=O)c1ccc(NC(=O)c2cc3ccccc3o2)cc1	.	.	.	.	.
COc1ccccc1C(C)Nc1nc(-c2cccnc2)nc2ccccc12 (stereo not given)	.	/	/	/	/
O=C1C=C(NCCc2cc(Br)c(O)c(Br)c2)C(=O)c2ncccc21	57	/	/	/	/
COc1ccccc1N(Cc1ccccc1)S(=O)(=O)c1cccc(C(=O)Nc2cc(C)ccn2)c1	61	/	/	/	/
O=C(CS(=O)(=O)c1ccccc1)Nc1nc2ccccc2s1	.	133	.	.	.
O=C1/C(=C/c2ccncc2)CCc2ccccc21	.	/	.	/	/
CC(=O)c1cccc(S(=O)(=O)N2CCn3cccc3C2C)c1 (stereo not given)	.	/	/	/	/
COc1ccccc1N(Cc1ccccc1)S(=O)(=O)c1cccc(C(=O)Nc2ncccc2C)c1	.	/	/	/	/
O=C(Cn1cnc2ccccc2c1=O)Nc1nc2ccccc2s1	.	136	.	.	.
N#C/C(=C(/O)c1ccc([N+](=O)[O-])s1)c1nc2ccccc2[nH]1	44	/	.	/	/
CCCCSc1nc(N)nc2c1ncn2C1OC(CO)C(O)C1O (stereo not given)	.	/	/	/	/
FC(F)(F)c1cccc(-c2nc3nc(Cl)c(Cl)nc3[nH]2)c1	53	/	.	/	/
Cc1nc(-c2ccc(NC(=O)CC(C)C)cc2)cs1	53	.	.	.	.
O/N=C/c1cccc[n+]1CCCCCC[n+]1ccccc1/C=N/O	.	/	/	/	/
Cc1cccc(N2CCN(C3C(=O)Nc4ccccc4-n4nnnc43)CC2)c1C (stereo not given)	.	/	/	/	/
COc1ccccc1C(=O)Nc1nc2cc3c(cc2s1)OCCO3	59	/	.	/	.
SMILES	TRAIL sens C8	STAT3 act	PPC-1+TRAIL kill	STAT3 blocker	STAT1 blocker
CC1=NNC(=O)/C1=C\c1cn(-c2ccccc2)nc1-c1ccc(Cl)cc1	87.1	.	.	61.3	.
Cc1sc(NC(=O)c2cccc(N3C(=O)CCC3=O)c2)nc1-c1ccccc1	50	/	/	/	/
O=C(NCCS(=O)(=O)NCC1CCCO1)c1ccccc1 (stereo not given)	.	/	/	/	/
O=[N+]([O-])c1cccc(C(=Nc2ccccc2)NO)c1	.	.	.	.	.
Cc1ccnc(NC(=O)/C=C/c2cccs2)c1	79	.	68	.	.
Cn1c(=O)c(/C=C/c2ccccc2)nc2ccccc21	.	146	.	.	.
O=C(/C=C/NNC(=O)c1ccccc1)c1ccc([N+](=O)[O-])cc1	50	.	.	.	.
CCn1c(SCC(=O)Nc2ccc(N3CCOCC3)cc2)nnc1-c1ccncc1	.	/	/	/	/
CC(=O)Nc1cc(NC(C)=O)cc(C(=O)OCC(=O)N(c2ccccc2)C2CCS(=O)(=O)C2)c1 (stereo not given)	.	/	/	/	/
CC(=NNC(=O)c1ccccc1N)c1ccccc1O	54	/	/	/	/
CSc1ccc(CNC(=O)Cc2ccc(NC(=O)C3=C(C)OCCS3)cc2)cc1	58.8	/	/	/	/
C=CCNC(=O)c1sc(-c2ccccc2)nc1C	.	.	.	.	.
CCOc1cccc2sc(N(CCCN(C)C)C(=O)c3ccc(S(=O)(=O)N(C)Cc4ccccc4)cc3)nc12	51	/	/	/	/
NNC(=O)Cn1c(-c2ccccc2)cc(=O)n2ncnc12	.	/	.	/	/
COC(=O)c1cccc(NC(=O)/C=C/c2ccc3c(c2)OCO3)c1	85	.	.	.	.
C[C@@H]1C[C@@H]2OC(=O)[C@]3(C)[C@H]2[C@@H](OC3(C)O)[C@]2(C)C(=O)C=C[C@H]12 (stereo not given in full)	.	/	.	/	/
Cc1ccc(S(=O)(=O)NC(=NC2CCCCC2)c2ccccc2)cc1	.	/	/	/	/
COc1ccc(C(=O)Nc2ccc3ccccc3c2)cc1	69	/	/	/	/
Cc1ccc2c(c1C)-c1c(ccc(C)c1C)C(=O)C2=O	58	/	/	/	/
COC(=O)C1=C(C(=O)OC)[C@@H]2Nc3ccccc3[C@@]23C[C@@H](C(=O)OC)N(C(=O)CC(C)C)C3=N1	.	/	/	/	/
CCCCCCCCCCCCCCCC[n+]1ccc(/C=N/O)cc1	.	.	70	.	.
COC(=O)c1ccc2c(c1)C(C)(C)C(/C=C/c1ccc(O)cc1)=[N+]2C	52	.	.	.	.
CC1(C)N=C(N)N=C(N)N1c1ccc(CCCCc2ccccc2)cc1	65	/	/	/	/
Nc1ccc(-c2nc3ncccc3o2)c(Cl)c1	53.3	.	.	.	.
CC(=O)C[C@@H](O)CC(=O)[C@H]1OC(=O)CCCCCCCCc2ccccc21	.	/	/	/	/
SMILES	TRAIL sens C8	STAT3 act	PPC-1+TRAIL kill	STAT3 blocker	STAT1 blocker
COC(=O)c1ccc(OC(=O)CS(=O)c2ccccc2[N+](=O)[O-])cc1 (stereo not given)	.	.	.	.	.
Cn1cnc([N+](=O)[O-])c1Sc1nc(N)nc2c1ncn2C1CC(O)C(CO)O1 (stereo not given)	72	/	/	/	/
CC(=O)c1ccc(N2CCN(C(=O)c3ccc(Cl)c(NC4=NC5CS(=O)(=O)CC5S4)c3)CC2)cc1 (stereo not given)	.	/	/	/	/
COc1ccc(CC(N)c2csc(NC(=O)c3cc(C(C)(C)C)nn3Cc3ccccc3)n2)cc1 (stereo not given)	50	/	/	/	/
Cn1c(SCC(=O)Nc2nccs2)nnc1-c1ccccn1	.	/	/	/	/
Cc1ccc(S(=O)(=O)N2C[C@@H](C)[C@]3(C2)[C@H](O)[C@H](OC(=O)Nc2cccs2)C[C@H]2C(=O)N(c4ccccc4)C(=O)[C@H]23)cc1	.	/	/	/	/
O=C1CCc2cc(S(=O)(=O)NCCC(=O)NC3CCCCC3)ccc2N1	.	/	/	/	/
Cc1onc(C(=O)N2CCN(C(c3ccccc3)c3ccccc3)CC2)c1[N+](=O)[O-]	91	.	.	.	.
CCN(CC)c1ccc(NC(=S)NC(=O)c2ccco2)cc1	.	.	/	.	.
Cc1ccc(C2CC2c2n[nH]c(=S)n2-c2cccc(C)c2)cc1 (stereo not given)	.	.	.	.	.
COc1ccc(NS(=O)(=O)c2ccc(N/N=C(\C)c3ccncc3)c([N+](=O)[O-])c2)cc1	.	.	54.5	.	.
Cc1ccc(C(=O)NCC(=O)N(C)CC(=O)Nc2c(Cl)cccc2Cl)s1	.	/	/	/	/
CC(=O)c1ccc(-c2ccc(C(=O)N3CCCc4ccccc43)o2)cc1	.	.	.	.	.
Nc1ccc(-c2nc3ccc(C(=O)O)cc3s2)cc1	70	.	.	104	89
Cc1cccc(N2CCN(C(=S)Nc3ccc4nc(N5CCN(C)CC5)cc(C)c4c3)CC2)c1C	93	.	/	.	.
Cc1ccc(N2C(=O)CC(c3c[nH]c4ccccc34)C2=O)cc1 (stereo not given)	.	.	.	.	.
CC(/C=N/NC(=O)c1nn(C)c(C)c1Br)=C\c1ccccc1	57	.	54	.	.

Screening results from PubChem.
